Results on 3 compounds are retold here after ChEMBL document CHEMBL1158443, “Discovery of novel lipophilic inhibitors of OXA-10 enzyme (class D beta-lactamase) by screening amino analogs and homologs of citrate and isocitrate” (Bioorg Med Chem Lett, 2009).

In assay [1] the target is T1, Beta-lactamase OXA-10 (Pseudomonas aeruginosa, UniProt P14489). Put plainly: Inactivation of Pseudomonas aeruginosa OXA10 beta-lactamase at pH 7.
A short description of assay [2]: Inhibition of TEM1 beta-lactamase assessed as residual activity at 100 uM at pH 7 using phosphate buffer by spectrophotometry; values are per cent of control.
The test system of assay [3] is Bacillus cereus. Put plainly: Inhibition of Bacillus cereus BC2 beta-lactamase assessed as residual activity at 100 uM at pH 5 using acetate buffer by spectrophotometry; values are per cent of control.
The target of assay [4] is Beta-lactamase (Bacillus licheniformis) (UniProt P00808). Put plainly: Inhibition of Bacillus licheniformis BS3 beta-lactamase assessed as residual activity at 100 uM at pH 7 using phosphate buffer by spectrophotometry; values are per cent of control.
Assay [5] addresses Beta-lactamase OXA-10 (Pseudomonas aeruginosa) (UniProt P14489). Put plainly: Inhibition of Pseudomonas aeruginosa OXA10 beta-lactamase assessed as residual activity at 100 uM at pH 7 using phosphate buffer by spectrophotometry; values are per cent of control.
Assay [6] in a line: Competitive inhibition of TEM1 beta-lactamase at pH 5. The gist of the method:
(§1)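 Ki came from plotting v0/vi against inhibitor concentration. v0/vi is the ratio of nitrocefin hydrolysis rates without and with inhibitor, monitored spectrophotometrically at 482 nm. Enzyme (1-100 nM) was preincubated with inhibitor for 30 min at 37 °C in the buffer for the stated pH.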

Assay [7] concerns the target Beta-lactamase VIM-4 (Pseudomonas aeruginosa) (UniProt Q8KRJ3). In words: Inhibition of Pseudomonas aeruginosa VIM4 beta-lactamase assessed as residual activity at 100 uM at pH 7 using HEPES buffer by spectrophotometry; values are per cent of control.
Assay [8] deals with Beta-lactamase (Enterobacter cloacae) (UniProt P05364). Put plainly: Inhibition of Enterobacter cloacae P99 beta-lactamase assessed as residual activity at 100 uM at pH 7 using phosphate buffer by spectrophotometry; values are per cent of control.
In assay [9] the target is T1, Beta-lactamase OXA-10. Put plainly: Competitive inhibition of Pseudomonas aeruginosa OXA10 beta-lactamase at pH 7. An outline of the steps: as §1

Beta-lactamase OXA-10 (Pseudomonas aeruginosa), sequence (P14489 whole entry): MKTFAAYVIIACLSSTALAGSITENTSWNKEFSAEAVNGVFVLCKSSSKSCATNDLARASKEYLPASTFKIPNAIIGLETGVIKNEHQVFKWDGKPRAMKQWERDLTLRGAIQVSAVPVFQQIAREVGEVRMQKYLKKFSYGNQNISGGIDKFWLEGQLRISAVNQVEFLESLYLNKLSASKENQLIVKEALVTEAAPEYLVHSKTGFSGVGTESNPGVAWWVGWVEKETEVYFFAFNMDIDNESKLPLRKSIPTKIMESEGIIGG
T1 sequence (P14489 whole entry): as above
Beta-lactamase (Bacillus licheniformis), sequence (P00808 whole entry): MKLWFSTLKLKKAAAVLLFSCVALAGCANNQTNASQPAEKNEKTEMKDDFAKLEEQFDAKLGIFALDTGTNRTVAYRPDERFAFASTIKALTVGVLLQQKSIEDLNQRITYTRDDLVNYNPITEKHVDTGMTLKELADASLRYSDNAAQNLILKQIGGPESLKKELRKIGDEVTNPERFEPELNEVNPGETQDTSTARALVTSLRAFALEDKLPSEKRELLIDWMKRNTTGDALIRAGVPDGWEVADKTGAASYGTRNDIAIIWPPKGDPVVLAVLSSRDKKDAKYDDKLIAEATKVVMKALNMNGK
Beta-lactamase (Enterobacter cloacae), sequence (P05364 21-381 limits assumed): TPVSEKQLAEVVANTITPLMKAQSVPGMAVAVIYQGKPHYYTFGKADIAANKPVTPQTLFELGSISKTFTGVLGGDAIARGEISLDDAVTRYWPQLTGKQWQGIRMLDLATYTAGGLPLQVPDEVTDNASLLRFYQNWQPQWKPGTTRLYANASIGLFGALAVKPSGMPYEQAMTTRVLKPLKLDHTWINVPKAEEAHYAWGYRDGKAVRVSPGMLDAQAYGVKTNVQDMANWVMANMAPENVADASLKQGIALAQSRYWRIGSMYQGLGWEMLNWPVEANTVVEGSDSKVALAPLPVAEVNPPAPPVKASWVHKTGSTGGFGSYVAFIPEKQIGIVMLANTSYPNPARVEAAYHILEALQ

What is called residual activity is the signal under treatment as a percentage of the control signal. With `NC(CC(=O)OCc1ccccc1)(CC(=O)OCc1ccccc1)C(=O)OCc1ccccc1`, the Ki in [1] came out at 95 µM. Moreover, the residual activity in assay [2] worked out at 100%; in assay [3], 90%; in [4] it was 100%; in assay [5], 10%.
`NC(CC(=O)O)(CC(=O)O)C(=O)O` returned a Ki in assay [6] of 150 µM. Moreover, the residual activity in assay [2] amounted to 95%; in [7], 100%; in assay [8] it was 81%; in [4], 88%.
In turn, `O=C(COc1ccccc1)NC(CC(=O)OCc1ccccc1)(CC(=O)OCc1ccccc1)C(=O)OCc1ccccc1` displayed a Ki in [9] of 20 µM. For the same compound, the residual activity in assay [5] came to 10%.
